Measured values published in ChEMBL document CHEMBL1275253, “Human antimicrobial peptide LL-37 induces MefE/Mel-mediated macrolide resistance in Streptococcus pneumoniae” (2010).
Converted amounts (≈) assume the structure as drawn.

How the values were obtained:
Format in all cases: functional
Streptococcus pneumoniae [1] = assay: Antimicrobial activity against Streptococcus pneumoniae XZ7042 by Etest method
Streptococcus pneumoniae [2] = assay: Antimicrobial activity against mega::aad9-positive Streptococcus pneumoniae XZ8004 by microdilution method
In short: (§1)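 Broth microdilution adapted for cationic antimicrobial peptides. Cultures grown to OD600 0.4 without inducer. Bacteria at a final 2 × 10^5/ml in 5-fold-diluted TH medium with 0.5% yeast extract, added to serial dilutions of test agent. After 1 h at 37°C, samples plated on blood agar and incubated 16 h at 37°C with 5% CO2. MIC and MBC read. At least three independent experiments; one representative shown.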

Streptococcus pneumoniae [3] = assay: Antimicrobial activity against Streptococcus pneumoniae XZ7042 expressing PmefE-lacZ gene induced by pretreatment with 1 ug/ml of erythromycin for 1 hr by microdilution method
In short: (§2)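 Cultures grown to OD600 0.4, split and pre-exposed 1 h to 1 μg/ml erythromycin. Final 2 × 10^5 bacteria/ml in 5-fold-diluted TH with 0.5% yeast extract, added to serial dilutions. After 1 h at 37°C, plated on blood agar. […] At least three independent experiments; one representative shown.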

Streptococcus pneumoniae [4] = assay: Antimicrobial activity against wild-type Streptococcus pneumoniae GA17457 by Etest method
Streptococcus pneumoniae [5] = assay: Antimicrobial activity against mega::aad9-positive Streptococcus pneumoniae XZ8004 expressing PmefE-lacZ gene induced by pretreatment with 100 ug/ml of compound for 1 hr by microdilution method
In short: (§3)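 Cultures grown to OD600 0.4, then split and pre-exposed 1 h to subinhibitory LL-37: 200 μg/ml for GA17457 and XZ7042, 50 for XZ8006 and XZ8009, 100 for XZ8004. Cells then at a final 2 × 10^5/ml in 5-fold-diluted TH with 0.5% yeast extract, added to serial dilutions. […] At least three independent experiments.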

Streptococcus pneumoniae [6] = assay: Antimicrobial activity against mefE-mel::aph3-positive Streptococcus pneumoniae XZ8009 by Etest method
Streptococcus pneumoniae [7] = assay: Antimicrobial activity against Streptococcus pneumoniae XZ7042 expressing PmefE-lacZ gene induced by pretreatment with 200 ug/ml of compound for 1 hr by microdilution method; in short: as §3
Streptococcus pneumoniae [8] = assay: Antimicrobial activity against wild-type Streptococcus pneumoniae GA17457 by microdilution method; in short: as §1
Streptococcus pneumoniae [9] = assay: Antimicrobial activity against wild-type Streptococcus pneumoniae GA17457 expressing PmefE-lacZ gene induced by pretreatment with 1 ug/ml of erythromycin for 1 hr by microdilution method; in short: as §2
Streptococcus pneumoniae [10] = assay: Antimicrobial activity against mega::aad9-positive Streptococcus pneumoniae XZ8006 by Etest method
Streptococcus pneumoniae [11] = assay: Antimicrobial activity against mefE-mel::aph3-positive Streptococcus pneumoniae XZ8009 expressing PmefE-lacZ gene induced by pretreatment with 50 ug/ml of compound for 1 hr by microdilution method; in short: as §3
Streptococcus pneumoniae [12] = assay: Antimicrobial activity against Streptococcus pneumoniae XZ7042 by microdilution method; in short: as §1
Streptococcus pneumoniae [13] = assay: Antimicrobial activity against mefE-mel::aph3-positive Streptococcus pneumoniae XZ8009 by microdilution method; in short: as §1
Streptococcus pneumoniae [14] = assay: Antimicrobial activity against wild-type Streptococcus pneumoniae GA17457 expressing PmefE-lacZ gene induced by pretreatment with 200 ug/ml of compound for 1 hr by microdilution method; in short: as §3
Streptococcus pneumoniae [15] = assay: Antimicrobial activity against mega::aad9-positive Streptococcus pneumoniae XZ8006 expressing PmefE-lacZ gene induced by pretreatment with 50 ug/ml of compound for 1 hr by microdilution method; in short: as §3
Streptococcus pneumoniae [16] = assay: Antimicrobial activity against mega::aad9-positive Streptococcus pneumoniae XZ8004 by Etest method
Streptococcus pneumoniae [17] = assay: Antimicrobial activity against mega::aad9-positive Streptococcus pneumoniae XZ8006 by microdilution method; in short: as §1
Streptococcus pneumoniae [18] = assay: Antimicrobial activity against Streptococcus pneumoniae XZ7042 expressing PmefE-lacZ gene induced by pretreatment with 1 ug/ml of compound for 1 hr by microdilution method
In short: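 Reporter: PmefE-lacZ integrated at bga in clinical isolate GA17457 (serotype 19A). Cultures grown to OD600 0.4, split, and grown 1 h with or without a subinhibitory 1 μg/ml inducer. […] Representative of ≥3 experiments.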

Streptococcus pneumoniae [19] = assay: Antimicrobial activity against wild-type Streptococcus pneumoniae GA17457 expressing PmefE-lacZ gene induced by pretreatment with 1 ug/ml of compound for 1 hr by microdilution method; in short: as §2
Streptococcus pneumoniae [20] = assay: Antimicrobial activity against wild-type Streptococcus pneumoniae GA17457 expressing PmefE-lacZ gene induced by pretreatment with 200 ug/ml of LL-37 peptide for 1 hr by microdilution method; in short: as §3
Streptococcus pneumoniae [21] = assay: Antimicrobial activity against mega::aad9-positive Streptococcus pneumoniae XZ8004 expressing PmefE-lacZ gene induced by pretreatment with 100 ug/ml of LL-37 peptide for 1 hr by microdilution method; in short: as §3
Streptococcus pneumoniae [22] = assay: Antimicrobial activity against Streptococcus pneumoniae XZ7042 expressing PmefE-lacZ gene induced by pretreatment with 200 ug/ml of LL-37 peptide for 1 hr by microdilution method; in short: as §3
Streptococcus pneumoniae [23] = assay: Antimicrobial activity against mefE-mel::aph3-positive Streptococcus pneumoniae XZ8009 expressing PmefE-lacZ gene induced by pretreatment with 50 ug/ml of LL-37 peptide for 1 hr by microdilution method; in short: as §3
Streptococcus pneumoniae [24] = assay: Antimicrobial activity against mega::aad9-positive Streptococcus pneumoniae XZ8006 expressing PmefE-lacZ gene induced by pretreatment with 50 ug/ml of LL-37 peptide for 1 hr by microdilution method; in short: as §3

CC[C@H](C)[C@H](NC(=O)[C@H](CCCCN)NC(=O)[C@H](CCC(=O)O)NC(=O)[C@H](CCCCN)NC(=O)[C@H](CO)NC(=O)[C@H](CCCCN)NC(=O)[C@H](CCCNC(=N)N)NC(=O)[C@H](Cc1ccccc1)NC(=O)[C@H](Cc1ccccc1)NC(=O)[C@H](CC(=O)O)NC(=O)CNC(=O)[C@H](CC(C)C)NC(=O)[C@@H](N)CC(C)C)C(=O)NCC(=O)N[C@@H](CCCCN)C(=O)N[C@@H](CCC(=O)O)C(=O)N[C@@H](Cc1ccccc1)C(=O)N[C@@H](CCCCN)C(=O)N[C@@H](CCCNC(=N)N)C(=O)N[C@H](C(=O)N[C@H](C(=O)N[C@@H](CCC(N)=O)C(=O)N[C@@H](CCCNC(=N)N)C(=O)N[C@H](C(=O)N[C@@H](CCCCN)C(=O)N[C@@H](CC(=O)O)C(=O)N[C@@H](Cc1ccccc1)C(=O)N[C@@H](CC(C)C)C(=O)N[C@@H](CCCNC(=N)N)C(=O)N[C@@H](CC(N)=O)C(=O)N[C@@H](CC(C)C)C(=O)N[C@H](C(=O)N1CCC[C@H]1C(=O)N[C@@H](CCCNC(=N)N)C(=O)N[C@H](C(=O)N[C@@H](CCC(=O)O)C(=O)N[C@@H](CO)C(=O)O)[C@@H](C)O)C(C)C)[C@@H](C)CC)C(C)C)[C@@H](C)CC [CATHELICIDIN]
MIC (Streptococcus pneumoniae [1]): 12 µg/mL (≈ 2.67 µM) | MBC (Streptococcus pneumoniae [2]): 500 µg/mL (≈ 111 µM) | MIC (Streptococcus pneumoniae [2]): 250 µg/mL (≈ 55.6 µM) | MBC (Streptococcus pneumoniae [3]): > 2000 µg/mL | MIC (Streptococcus pneumoniae [3]): 2000 µg/mL | MIC (Streptococcus pneumoniae [4]): 12 µg/mL (≈ 2.67 µM) | MBC (Streptococcus pneumoniae [5]): 250 µg/mL (≈ 55.6 µM) | MIC (Streptococcus pneumoniae [5]): 125 µg/mL (≈ 27.8 µM) | MIC (Streptococcus pneumoniae [6]): 0.125 µg/mL (≈ 0.0278 µM) | MBC (Streptococcus pneumoniae [7]): > 2000 µg/mL | MIC (Streptococcus pneumoniae [7]): 2000 µg/mL (≈ 445 µM) | MBC (Streptococcus pneumoniae [8]): 1000 µg/mL (≈ 223 µM) | MIC (Streptococcus pneumoniae [8]): 500 µg/mL (≈ 111 µM) | MBC (Streptococcus pneumoniae [9]): > 2000 µg/mL | MIC (Streptococcus pneumoniae [9]): 2000 µg/mL | MIC (Streptococcus pneumoniae [10]): 0.125 µg/mL (≈ 0.0278 µM) | MBC (Streptococcus pneumoniae [11]): 250 µg/mL (≈ 55.6 µM) | MIC (Streptococcus pneumoniae [11]): 64 µg/mL (≈ 14.2 µM) | MBC (Streptococcus pneumoniae [12]): 1000 µg/mL (≈ 223 µM) | MIC (Streptococcus pneumoniae [12]): 500 µg/mL (≈ 111 µM) | MBC (Streptococcus pneumoniae [13]): 250 µg/mL (≈ 55.6 µM) | MIC (Streptococcus pneumoniae [13]): 125 µg/mL (≈ 27.8 µM) | MBC (Streptococcus pneumoniae [14]): > 2000 µg/mL | MIC (Streptococcus pneumoniae [14]): 2000 µg/mL (≈ 445 µM) | MBC (Streptococcus pneumoniae [15]): 250 µg/mL (≈ 55.6 µM) | MIC (Streptococcus pneumoniae [15]): 125 µg/mL (≈ 27.8 µM) | MIC (Streptococcus pneumoniae [16]): 0.125 µg/mL (≈ 0.0278 µM) | MBC (Streptococcus pneumoniae [17]): 250 µg/mL (≈ 55.6 µM) | MIC (Streptococcus pneumoniae [17]): 125 µg/mL (≈ 27.8 µM)

CC[C@H]1OC(=O)[C@H](C)[C@@H](O[C@H]2C[C@@](C)(OC)[C@@H](O)[C@H](C)O2)[C@H](C)[C@@H](O[C@@H]2O[C@H](C)C[C@H](N(C)C)[C@H]2O)[C@](C)(O)C[C@@H](C)C(=O)[C@H](C)[C@@H](O)[C@]1(C)O [ERYTHROMYCIN]
MBC (Streptococcus pneumoniae [2]): 4 µg/mL (≈ 5.45 µM) | MIC (Streptococcus pneumoniae [2]): 0.25 µg/mL (≈ 0.341 µM) | MBC (Streptococcus pneumoniae [18]): > 64 µg/mL | MIC (Streptococcus pneumoniae [18]): 4 µg/mL (≈ 5.45 µM) | MBC (Streptococcus pneumoniae [19]): > 64 µg/mL | MIC (Streptococcus pneumoniae [19]): 8 µg/mL (≈ 10.9 µM) | MBC (Streptococcus pneumoniae [20]): 32 µg/mL (≈ 43.6 µM) | MIC (Streptococcus pneumoniae [20]): 8 µg/mL (≈ 10.9 µM) | MBC (Streptococcus pneumoniae [21]): 4 µg/mL (≈ 5.45 µM) | MIC (Streptococcus pneumoniae [21]): 0.5 µg/mL (≈ 0.681 µM) | MBC (Streptococcus pneumoniae [22]): 32 µg/mL (≈ 43.6 µM) | MIC (Streptococcus pneumoniae [22]): 16 µg/mL (≈ 21.8 µM) | MBC (Streptococcus pneumoniae [8]): 16 µg/mL (≈ 21.8 µM) | MIC (Streptococcus pneumoniae [8]): 2 µg/mL (≈ 2.73 µM) | MBC (Streptococcus pneumoniae [23]): 2 µg/mL (≈ 2.73 µM) | MIC (Streptococcus pneumoniae [23]): 0.125 µg/mL (≈ 0.17 µM) | MBC (Streptococcus pneumoniae [12]): 8 µg/mL (≈ 10.9 µM) | MIC (Streptococcus pneumoniae [12]): 1 µg/mL (≈ 1.36 µM) | MBC (Streptococcus pneumoniae [13]): 4 µg/mL (≈ 5.45 µM) | MIC (Streptococcus pneumoniae [13]): 0.5 µg/mL (≈ 0.681 µM) | MBC (Streptococcus pneumoniae [24]): 4 µg/mL (≈ 5.45 µM) | MIC (Streptococcus pneumoniae [24]): 0.5 µg/mL (≈ 0.681 µM) | MBC (Streptococcus pneumoniae [17]): 4 µg/mL (≈ 5.45 µM) | MIC (Streptococcus pneumoniae [17]): 0.5 µg/mL (≈ 0.681 µM)
